Test system: Fibroblast
Experiment: Multiplex assay against human fibroblast
Assay type: toxicity, cell-based
Outline: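 Four dyes were applied at seeding to live cells: Hoechst33342, BioTracker Green Microtubule Cytoskeleton Dye, MitoTracker Red and Annexin V Alexa Fluor 680. Imaging after compound addition used a CQ1 microscope at 37°C and 5% CO2. CellPathfinder machine-learning gating then sorted cells into Hoechst high-intensity objects or normal cells, normal cells into healthy, pyknosed or fragmented nuclei, and pyknosed cells into mitotic or apoptotic, with tubulin, mitochondrial-mass and membrane-permeability phenotypes given as per cents of healthy-nucleus cells.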

[1] = 12 h, 1 µM, compound concentration 1 uM, replicate 1
[2] = 12 h, 1 µM, compound concentration 1 uM, replicate 2
[3] = 12 h, 10 µM, compound concentration 10 uM, replicate 1
[4] = 12 h, 10 µM, compound concentration 10 uM, replicate 2
[5] = 24 h, 1 µM, compound concentration 1 uM, replicate 1
[6] = 24 h, 1 µM, compound concentration 1 uM, replicate 2
[7] = 24 h, 10 µM, compound concentration 10 uM, replicate 1
[8] = 24 h, 10 µM, compound concentration 10 uM, replicate 2
[9] = 48 h, 1 µM, compound concentration 1 uM, replicate 1
[10] = 48 h, 1 µM, compound concentration 1 uM, replicate 2
[11] = 48 h, 10 µM, compound concentration 10 uM, replicate 1
[12] = 48 h, 10 µM, compound concentration 10 uM, replicate 2

With CN(C)CC#Cc1ccc(OCCCc2sc(N3CCc4cccc(C(=O)Nc5nc6ccccc6s5)c4C3)nc2C(=O)O)c(F)c1 [A-1155463] the “Population Apoptotic (%)” value [1] was 74%, the “Population Fragmented Nuclei (%)” value [1] was 27% and the “Population Healthy Nuclei (%)” value [1] was 44%. The “Population Hoechst High Intensity Objects (%)” value [1] was 12%, the “Population Membrane Permeable-Phenotype (%)” value [1] was 30% and the “Population Mitochondria Different-Phenotype (%)” value [1] was 9%. For the same compound, the “Population Mitotic Cells (%)” value [1] was 25%, the “Population Normal (%)” value [1] was 87% and the “Population Pyknosed Nuclei (%)” value [1] was 27%. The “Population Tubulin-Different-Phenotype (%)” value [1] was 46%, the “Total Cell Count” value [1] was 111 and the “Population Apoptotic (%)” value [2] was 66%. For the same compound, the “Population Fragmented Nuclei (%)” value [2] was 39%, the “Population Healthy Nuclei (%)” value [2] was 53% and the “Population Hoechst High Intensity Objects (%)” value [2] was 4%. For the same compound, the “Population Membrane Permeable-Phenotype (%)” value [2] was 13%, the “Population Mitochondria Different-Phenotype (%)” value [2] was 31% and the “Population Mitotic Cells (%)” value [2] was 33%. The “Population Normal (%)” value [2] was 95%, the “Population Pyknosed Nuclei (%)” value [2] was 7% and the “Population Tubulin-Different-Phenotype (%)” value [2] was 27%. For the same compound, the “Total Cell Count” value [2] was 86, the “Population Apoptotic (%)” value [3] was 63% and the “Population Fragmented Nuclei (%)” value [3] was 24%. For the same compound, the “Population Healthy Nuclei (%)” value [3] was 41%, the “Population Hoechst High Intensity Objects (%)” value [3] was 11% and the “Population Membrane Permeable-Phenotype (%)” value [3] was 42%. The “Population Mitochondria Different-Phenotype (%)” value [3] was 4%, the “Population Mitotic Cells (%)” value [3] was 36% and the “Population Normal (%)” value [3] was 88%. For the same compound, the “Population Pyknosed Nuclei (%)” value [3] was 33%, the “Population Tubulin-Different-Phenotype (%)” value [3] was 74% and the “Total Cell Count” value [3] was 173. For the same compound, the “Population Apoptotic (%)” value [4] was 86%, the “Population Fragmented Nuclei (%)” value [4] was 33% and the “Population Healthy Nuclei (%)” value [4] was 42%. For the same compound, the “Population Hoechst High Intensity Objects (%)” value [4] was 5%, the “Population Membrane Permeable-Phenotype (%)” value [4] was 24% and the “Population Mitochondria Different-Phenotype (%)” value [4] was 16%. The “Population Mitotic Cells (%)” value [4] was 13%, the “Population Normal (%)” value [4] was 94% and the “Population Pyknosed Nuclei (%)” value [4] was 23%. The “Population Tubulin-Different-Phenotype (%)” value [4] was 25%, the “Total Cell Count” value [4] was 133 and the “Population Apoptotic (%)” value [5] was 62%. For the same compound, the “Population Fragmented Nuclei (%)” value [5] was 30%, the “Population Healthy Nuclei (%)” value [5] was 33% and the “Population Hoechst High Intensity Objects (%)” value [5] was 11%. For the same compound, the “Population Membrane Permeable-Phenotype (%)” value [5] was 37%, the “Population Mitochondria Different-Phenotype (%)” value [5] was 7% and the “Population Mitotic Cells (%)” value [5] was 37%. For the same compound, the “Population Normal (%)” value [5] was 88%, the “Population Pyknosed Nuclei (%)” value [5] was 36% and the “Population Tubulin-Different-Phenotype (%)” value [5] was 50%. For the same compound, the “Total Cell Count” value [5] was 134, the “Population Apoptotic (%)” value [6] was 50% and the “Population Fragmented Nuclei (%)” value [6] was 36%. For the same compound, the “Population Healthy Nuclei (%)” value [6] was 54%, the “Population Hoechst High Intensity Objects (%)” value [6] was 7% and the “Population Membrane Permeable-Phenotype (%)” value [6] was 13%. The “Population Mitochondria Different-Phenotype (%)” value [6] was 32%, the “Population Mitotic Cells (%)” value [6] was 50% and the “Population Normal (%)” value [6] was 92%. For the same compound, the “Population Pyknosed Nuclei (%)” value [6] was 9%, the “Population Tubulin-Different-Phenotype (%)” value [6] was 28% and the “Total Cell Count” value [6] was 92. The “Population Apoptotic (%)” value [7] was 71%, the “Population Fragmented Nuclei (%)” value [7] was 27% and the “Population Healthy Nuclei (%)” value [7] was 50%. For the same compound, the “Population Hoechst High Intensity Objects (%)” value [7] was 9%, the “Population Membrane Permeable-Phenotype (%)” value [7] was 44% and the “Population Mitochondria Different-Phenotype (%)” value [7] was 2%. For the same compound, the “Population Mitotic Cells (%)” value [7] was 28%, the “Population Normal (%)” value [7] was 90% and the “Population Tubulin-Different-Phenotype (%)” value [7] was 76%. For the same compound, the “Total Cell Count” value [7] was 170, the “Population Apoptotic (%)” value [8] was 81% and the “Population Fragmented Nuclei (%)” value [8] was 32%. The “Population Healthy Nuclei (%)” value [8] was 45%, the “Population Hoechst High Intensity Objects (%)” value [8] was 10% and the “Population Membrane Permeable-Phenotype (%)” value [8] was 20%. The “Population Mitochondria Different-Phenotype (%)” value [8] was 14%, the “Population Mitotic Cells (%)” value [8] was 18% and the “Population Normal (%)” value [8] was 89%. For the same compound, the “Population Pyknosed Nuclei (%)” value [8] was 22%, the “Population Tubulin-Different-Phenotype (%)” value [8] was 21% and the “Total Cell Count” value [8] was 135. The “Population Apoptotic (%)” value [9] was 68%, the “Population Fragmented Nuclei (%)” value [9] was 31% and the “Population Healthy Nuclei (%)” value [9] was 34%. The “Population Hoechst High Intensity Objects (%)” value [9] was 18%, the “Population Membrane Permeable-Phenotype (%)” value [9] was 20% and the “Population Mitochondria Different-Phenotype (%)” value [9] was 3%. For the same compound, the “Population Mitotic Cells (%)” value [9] was 31%, the “Population Normal (%)” value [9] was 81% and the “Population Pyknosed Nuclei (%)” value [9] was 33%. The “Population Tubulin-Different-Phenotype (%)” value [9] was 56%, the “Total Cell Count” value [9] was 106 and the “Population Apoptotic (%)” value [10] was 80%. For the same compound, the “Population Fragmented Nuclei (%)” value [10] was 35%, the “Population Healthy Nuclei (%)” value [10] was 53% and the “Population Hoechst High Intensity Objects (%)” value [10] was 11%. For the same compound, the “Population Membrane Permeable-Phenotype (%)” value [10] was 28%, the “Population Mitochondria Different-Phenotype (%)” value [10] was 6% and the “Population Mitotic Cells (%)” value [10] was 20%. The “Population Normal (%)” value [10] was 88%, the “Population Pyknosed Nuclei (%)” value [10] was 10% and the “Population Tubulin-Different-Phenotype (%)” value [10] was 44%. For the same compound, the “Total Cell Count” value [10] was 105, the “Population Apoptotic (%)” value [11] was 66% and the “Population Fragmented Nuclei (%)” value [11] was 38%. The “Population Healthy Nuclei (%)” value [11] was 39%, the “Population Hoechst High Intensity Objects (%)” value [11] was 10% and the “Population Membrane Permeable-Phenotype (%)” value [11] was 50%. For the same compound, the “Population Mitochondria Different-Phenotype (%)” value [11] was 10%, the “Population Mitotic Cells (%)” value [11] was 33% and the “Population Normal (%)” value [11] was 89%. For the same compound, the “Population Pyknosed Nuclei (%)” value [11] was 22%, the “Population Tubulin-Different-Phenotype (%)” value [11] was 81% and the “Total Cell Count” value [11] was 135. For the same compound, the “Population Apoptotic (%)” value [12] was 95%, the “Population Fragmented Nuclei (%)” value [12] was 25% and the “Population Healthy Nuclei (%)” value [12] was 57%. The “Population Hoechst High Intensity Objects (%)” value [12] was 14%, the “Population Membrane Permeable-Phenotype (%)” value [12] was 35% and the “Population Mitochondria Different-Phenotype (%)” value [12] was 9%. The “Population Mitotic Cells (%)” value [12] was 4%, the “Population Normal (%)” value [12] was 85% and the “Population Pyknosed Nuclei (%)” value [12] was 17%. For the same compound, the “Population Tubulin-Different-Phenotype (%)” value [12] was 74% and the “Total Cell Count” value [12] was 145.

— ChEMBL document CHEMBL4689842, “EUbOPEN Chemogenomics Library wave 1” (2021)
